In ChEMBL document CHEMBL2346557 (Bioorg Med Chem, 2013):
Converted amounts (≈) assume the structure as drawn. The source made the active and inactive calls. No cut-off for these calls is given here.

Assays:
[1] = AUClast in CD1 mouse at 10 mg/kg, iv; format: ADME, organism-based; parameters: time 0 - last, dose 10 mg/kg, route intravenous; conditions: plasma
Outline: (§1)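 CD1 mice (n = 3 per compound) given 10 mg/kg as a single tail-vein injection in a pH 7.0 solution of 10% ethanol plus PEG400 (some compounds also with 10% DMSO). Blood was sampled at 0, 5, 15 and 30 min and 1, 2, 4, 8 and 24 h. Parameters were derived from the plasma concentration–time profiles.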

Cytochrome P450 2C9 = Cytochrome P450 2C9 (Homo sapiens, UniProt P11712); experiment: Inhibition of CYP2C9 (unknown origin); format: ADME
Cytochrome P450 3A4 = Cytochrome P450 3A4 (Homo sapiens, UniProt P08684); experiment: Induction of CYP3A4 in human hepatocytes; format: ADME, cell-based, Hepatocyte
Outline: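 Cryopreserved hepatocytes from 3 human donors were cultured on collagen for 3 days, then dosed daily in fresh medium with 1, 10 or 100 μM compound, vehicle, or rifampin as positive control. CYP3A4 activity was read 24 h after the last dose using testosterone as probe substrate, analysed by LC/MS/MS. Induction is expressed as % of positive control; >40% in any donor counts as a potential inducer.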

Canis familiaris [2] = experiment: Total unbound Cmax in beagle dog at 30 mg/kg, po; format: ADME, organism-based, Canis lupus familiaris; parameters: dose 30 mg/kg, route oral; conditions: in vivo
Outline: (§2)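 Beagles (n = 3) were given an oral emulsion in 30% Labrafil. Blood was collected at 0, 5, 15 and 30 min and at 1, 2, 4, 8 and 24 h. Bioavailability was derived relative to IV dosing.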

[3] = Tmax in Sprague-Dawley rat at 50 mg/kg, po; format: ADME, organism-based; parameters: dose 50 mg/kg, route oral; conditions: in vivo
Outline: (§3)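 Sprague–Dawley rats (n = 3) were dosed orally with an emulsion in 30% Labrafil. Blood was sampled from 0 to 24 h (0, 5, 15, 30 min; 1, 2, 4, 8, 24 h). Bioavailability was derived against the IV arm.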

[4] = Metabolic stability in dog liver microsomes assessed as compound remaining at 2 uM measured at 1 hr; format: ADME, Canis lupus familiaris, Microsome; conditions: read-out: Stability
Outline: (§4)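 Liver microsomes (human, or male monkey, dog, rat or mouse) at 0.5 mg/mL final with 2 µM compound, 5 mM MgCl2 and 5 mM PBS. The reaction was started with 1 mM NADPH and run at 37 °C. Verapamil was the positive control; water replaced NADPH in the negative control. Read-out was percent parent remaining at 1 h.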

[5] = Volume of distribution at steady state in CD1 mouse at 10 mg/kg, iv; format: ADME, organism-based; parameters: dose 10 mg/kg, route intravenous; conditions: in vivo, read-out: Vdss; outline: as §1
Rattus norvegicus [6] = experiment: Total unbound Cmax in Sprague-Dawley rat at 50 mg/kg, po; format: ADME, organism-based; parameters: dose 50 mg/kg, route oral; conditions: in vivo; outline: as §3
Mus musculus [7] = experiment: Total unbound AUC (0 to infinity) in CD1 mouse at 10 mg/kg, iv; format: ADME, organism-based; parameters: dose 10 mg/kg, route intravenous; conditions: in vivo
[8] = Terminal half life in CD1 mouse at 50 mg/kg, po; format: ADME, organism-based; parameters: dose 50 mg/kg, route oral; conditions: in vivo, read-out: beta t1/2 (converted)
Outline: (§5)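 CD1 mice (n = 3 per compound) were dosed orally at 50 mg/kg as an aqueous emulsion in 30% Labrafil. Blood was drawn at 0, 5, 15 and 30 min and 1, 2, 4, 8 and 24 h. Bioavailability and other parameters were calculated from the plasma profiles and compared against the intravenous arm.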

[9] = Metabolic stability in monkey liver microsomes assessed as compound remaining at 2 uM measured at 1 hr; format: ADME, Macaca mulatta, Microsome; conditions: rhesus monkey, read-out: Stability; outline: as §4
Canis familiaris [10] = experiment: Total unbound AUC (0 to infinity) in beagle dog at 30 mg/kg, po; format: ADME, organism-based, Canis lupus familiaris; parameters: dose 30 mg/kg, route oral; conditions: in vivo; outline: as §2
Caco-2 = experiment: Apparent permeability from apical to basolateral side of human Caco2 cells; format: ADME, cell-based
Outline: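 Caco-2 monolayer permeability measured in the apical-to-basolateral direction and reported as Papp (10−6 cm/s); the efflux ratio was also determined.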

Canis familiaris [11] = experiment: Oral bioavailability in beagle dog at 30 mg/kg; format: ADME, organism-based, Canis lupus familiaris; conditions: in vivo; outline: as §2
[12] = Terminal half life in beagle dog at 10 mg/kg, iv; format: ADME, organism-based, Canis lupus familiaris; parameters: dose 10 mg/kg, route intravenous; conditions: in vivo, read-out: beta t1/2 (converted)
[13] = Mean residence time in CD1 mouse at 10 mg/kg, iv; format: ADME, organism-based; parameters: dose 10 mg/kg, route intravenous; conditions: in vivo; outline: as §1
[14] = Solubility of the compound; format: physicochemical
Salmonella typhimurium = experiment: Genotoxicity in Salmonella typhimurium by Ames test; format: toxicity, organism-based; conditions: salmonella enterica subsp. enterica serovar typhimurium
[15] = Metabolic stability in mouse liver microsomes assessed as compound remaining at 2 uM measured at 1 hr; format: ADME, Microsome; conditions: read-out: Stability; outline: as §4
[16] = AUClast in CD1 mouse at 50 mg/kg, po; format: ADME, organism-based; parameters: time 0 - last, dose 50 mg/kg, route oral; conditions: plasma; outline: as §5
[17] = Clearance in Sprague-Dawley rat at 10 mg/kg, iv; format: ADME, organism-based; parameters: dose 10 mg/kg, route intravenous; conditions: in vivo
[18] = biological target: Voltage-gated inwardly rectifying potassium channel KCNH2 (Homo sapiens, UniProt Q12809); experiment: Inhibition of human ERG
Rattus norvegicus [19] = experiment: Oral bioavailability in Sprague-Dawley rat at 50 mg/kg; format: ADME, organism-based; conditions: in vivo; outline: as §3
Mus musculus [20] = experiment: Oral bioavailability in CD1 mouse at 50 mg/kg; format: ADME, organism-based; conditions: in vivo; outline: as §5
Mus musculus [21] = experiment: Total unbound Cmax in CD1 mouse at 10 mg/kg, iv; format: ADME, organism-based; parameters: dose 10 mg/kg, route intravenous; conditions: in vivo
[22] = Volume of distribution at steady state in Sprague-Dawley rat at 10 mg/kg, iv; format: ADME, organism-based; parameters: dose 10 mg/kg, route intravenous; conditions: in vivo, read-out: Vdss
[23] = biological target: T1, Glucocorticoid receptor (Homo sapiens) (UniProt P04150); experiment: Transactivation of glucocorticoid receptor in HEK293 cells co-transfected with GRE assessed as induction of GRE-dependent gene expression at 100 ug/ml after 6 hrs by luciferase reporter gene assay; format: cell-based
T1 sequence (whole entry): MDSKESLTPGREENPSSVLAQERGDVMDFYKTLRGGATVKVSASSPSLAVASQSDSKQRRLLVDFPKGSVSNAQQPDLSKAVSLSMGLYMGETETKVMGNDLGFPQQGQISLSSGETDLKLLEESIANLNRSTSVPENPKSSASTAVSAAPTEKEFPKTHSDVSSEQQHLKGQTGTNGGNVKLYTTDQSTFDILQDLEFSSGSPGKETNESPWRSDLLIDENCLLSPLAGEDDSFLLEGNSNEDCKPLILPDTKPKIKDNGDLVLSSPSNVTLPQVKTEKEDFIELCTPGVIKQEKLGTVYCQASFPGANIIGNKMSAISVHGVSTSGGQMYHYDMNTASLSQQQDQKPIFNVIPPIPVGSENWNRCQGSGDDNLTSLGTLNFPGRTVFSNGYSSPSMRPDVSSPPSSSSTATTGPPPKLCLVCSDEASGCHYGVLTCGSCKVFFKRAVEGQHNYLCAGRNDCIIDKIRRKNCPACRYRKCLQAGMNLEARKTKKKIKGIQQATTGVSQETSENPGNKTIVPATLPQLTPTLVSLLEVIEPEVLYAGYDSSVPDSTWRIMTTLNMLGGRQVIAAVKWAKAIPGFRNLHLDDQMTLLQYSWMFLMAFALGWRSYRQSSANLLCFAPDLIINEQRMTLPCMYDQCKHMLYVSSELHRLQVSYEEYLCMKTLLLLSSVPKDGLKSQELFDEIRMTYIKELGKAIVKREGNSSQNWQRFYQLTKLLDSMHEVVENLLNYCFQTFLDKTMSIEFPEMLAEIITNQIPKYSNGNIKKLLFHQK
Outline: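 HEK-293 cells stably transfected with a GRE-driven luciferase reporter were exposed to drug at 0.01–100 μg/ml for 6 h. Cells were washed with PBS and lysed, and luciferase activity was measured by luminometer.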

Rattus norvegicus [24] = experiment: Total unbound AUC (0 to infinity) in Sprague-Dawley rat at 10 mg/kg, iv; format: ADME, organism-based; parameters: dose 10 mg/kg, route intravenous; conditions: in vivo
Mus musculus [25] = experiment: Total unbound AUC (0 to infinity) in CD1 mouse at 50 mg/kg, po; format: ADME, organism-based; parameters: dose 50 mg/kg, route oral; conditions: in vivo

Sequence of Cytochrome P450 3A4 (P08684 whole entry): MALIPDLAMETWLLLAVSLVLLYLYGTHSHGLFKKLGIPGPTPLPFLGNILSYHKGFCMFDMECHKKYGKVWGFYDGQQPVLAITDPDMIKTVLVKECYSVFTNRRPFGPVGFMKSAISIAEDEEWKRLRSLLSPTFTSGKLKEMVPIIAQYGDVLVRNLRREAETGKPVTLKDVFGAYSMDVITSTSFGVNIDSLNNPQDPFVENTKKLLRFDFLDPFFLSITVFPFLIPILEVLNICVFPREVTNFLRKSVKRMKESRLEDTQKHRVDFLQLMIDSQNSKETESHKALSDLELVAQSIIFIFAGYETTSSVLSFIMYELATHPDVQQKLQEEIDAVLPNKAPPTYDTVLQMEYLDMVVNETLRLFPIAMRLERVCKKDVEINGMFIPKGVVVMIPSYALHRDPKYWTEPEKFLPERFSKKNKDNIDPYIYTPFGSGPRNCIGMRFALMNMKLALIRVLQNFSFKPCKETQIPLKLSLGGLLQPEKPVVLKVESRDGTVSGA
Sequence of Voltage-gated inwardly rectifying potassium channel KCNH2 (Q12809 whole entry): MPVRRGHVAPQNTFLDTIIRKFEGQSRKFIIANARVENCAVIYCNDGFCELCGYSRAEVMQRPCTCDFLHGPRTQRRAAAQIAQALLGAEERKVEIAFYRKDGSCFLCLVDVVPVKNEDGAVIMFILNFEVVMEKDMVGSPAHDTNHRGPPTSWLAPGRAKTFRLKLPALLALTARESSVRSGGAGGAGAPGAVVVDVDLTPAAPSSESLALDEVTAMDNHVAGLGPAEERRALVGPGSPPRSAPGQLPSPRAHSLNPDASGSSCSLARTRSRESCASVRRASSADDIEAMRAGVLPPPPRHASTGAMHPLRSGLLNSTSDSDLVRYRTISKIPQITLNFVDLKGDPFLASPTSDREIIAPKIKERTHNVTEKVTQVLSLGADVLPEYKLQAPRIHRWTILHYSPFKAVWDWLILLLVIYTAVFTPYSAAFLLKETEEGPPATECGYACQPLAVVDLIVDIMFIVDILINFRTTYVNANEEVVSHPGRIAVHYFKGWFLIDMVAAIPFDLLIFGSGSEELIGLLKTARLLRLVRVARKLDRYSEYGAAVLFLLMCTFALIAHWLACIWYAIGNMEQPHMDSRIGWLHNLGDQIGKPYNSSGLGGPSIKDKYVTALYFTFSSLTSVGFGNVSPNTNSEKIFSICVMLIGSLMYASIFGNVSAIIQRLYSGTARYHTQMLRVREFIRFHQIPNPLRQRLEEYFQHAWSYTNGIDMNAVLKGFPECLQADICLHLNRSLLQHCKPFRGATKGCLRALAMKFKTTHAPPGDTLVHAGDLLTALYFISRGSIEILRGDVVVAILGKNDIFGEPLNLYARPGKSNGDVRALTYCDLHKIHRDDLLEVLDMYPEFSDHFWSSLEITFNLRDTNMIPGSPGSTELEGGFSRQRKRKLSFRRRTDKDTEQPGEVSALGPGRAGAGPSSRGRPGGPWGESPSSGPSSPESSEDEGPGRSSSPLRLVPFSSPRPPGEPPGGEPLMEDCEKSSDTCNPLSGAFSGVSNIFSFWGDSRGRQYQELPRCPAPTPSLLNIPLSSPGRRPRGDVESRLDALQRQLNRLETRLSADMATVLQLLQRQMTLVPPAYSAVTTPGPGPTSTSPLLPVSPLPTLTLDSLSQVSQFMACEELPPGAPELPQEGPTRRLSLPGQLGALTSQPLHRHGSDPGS
Sequence of Cytochrome P450 2C9 (P11712 whole entry): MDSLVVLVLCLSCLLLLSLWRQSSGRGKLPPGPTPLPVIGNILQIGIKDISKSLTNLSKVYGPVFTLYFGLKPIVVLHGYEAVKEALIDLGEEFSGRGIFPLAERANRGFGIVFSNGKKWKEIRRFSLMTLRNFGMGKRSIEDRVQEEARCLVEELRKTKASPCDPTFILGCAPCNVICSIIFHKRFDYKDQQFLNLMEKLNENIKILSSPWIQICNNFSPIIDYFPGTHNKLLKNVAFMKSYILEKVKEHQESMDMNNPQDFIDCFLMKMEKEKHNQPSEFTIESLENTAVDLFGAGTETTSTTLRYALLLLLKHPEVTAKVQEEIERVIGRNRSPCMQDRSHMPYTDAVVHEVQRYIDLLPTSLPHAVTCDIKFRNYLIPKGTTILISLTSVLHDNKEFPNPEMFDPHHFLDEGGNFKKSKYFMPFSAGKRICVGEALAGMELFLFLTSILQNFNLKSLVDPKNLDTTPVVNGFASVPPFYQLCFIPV

## C[C@@H]1C[C@H]2[C@@H]3CCC4=CC(=O)C=C[C@]4(C)C3=CC[C@]2(C)[C@@]1(O)C(=O)CO [VAMOROLONE]
[1]
  AUC(0-t): 8840 ng·h/mL
Cytochrome P450 2C9
  IC50: > 50 µM
Cytochrome P450 3A4
  Activity: 24%
Canis familiaris [2]
  fCmax: 814 ng/mL
[3]
  Tmax: 4 h
[4]
  remaining at 1 h, 2 µM: 92.5%
[5]
  Vd: 0.757 L/kg
Rattus norvegicus [6]
  fCmax: 2543 ng/mL
Mus musculus [7]
  fAUC: 8842 ng·h/mL
[8]
  half-life: 0.678 h
[9]
  remaining at 1 h, 2 µM: 100%
Canis familiaris [10]
  fAUC: 10844 ng·h/mL
Caco-2
  Papp: 11.2 ×10⁻⁶ cm/s
Canis familiaris [11]
  F: 53.2%
[12]
  half-life: 5.42 h
[13]
  MRT: 0.667 h
[14]
  solubility: 187 µM (≈ 66.7 µg/mL)
Salmonella typhimurium
  Activity: Non-toxic
[15]
  remaining at 1 h, 2 µM: 88.8%
[16]
  AUC(0-t): 32900 ng·h/mL
[17]
  clearance: 20.2 mL/min/kg
[18]
  IC50: 20 µM
Rattus norvegicus [19]
  F: 47.8%
Mus musculus [20]
  F: 74.5%
Mus musculus [21]
  fCmax: 11167 ng/mL
[22]
  Vd: 0.77 L/kg
[23]
  Activity: inactive
Rattus norvegicus [24]
  fAUC: 8339 ng·h/mL
Mus musculus [25]
  fAUC: 32932 ng·h/mL
